Calls of active or inactive are those of the source. The rule behind the calls is not given here.
Tests used:
[1] = Antioxidant activity assessed as glutathione peroxidase-like activity by UV spectrophotometry relative to ebselen; format: physicochemical
Procedure, shortened: (§1)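 Tomoda-type thiol peroxidase model run in methanol, or ethanol where needed for solubility, at 25 (±3) °C. Catalyst at 0.1 mM final and PhSH at 2 mM final were mixed. After about 120 s, H₂O₂ was added to 5 mM final. PhSSPh formation was followed at 305 nm, with runs repeated more than three times. T₅₀ is the time to halve the thiol after H₂O₂ addition. Ebselen and (PhSe)₂ were each set to 1.0.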

Brain = assay: Antioxidant activity in rat brain homogenate assessed as inhibition of Fe(II)-induced TBARS formation after 60 mins by spectrophotometry; format: functional, tissue-based
[2] = molecular target: T1, Thioredoxin reductase 1, cytoplasmic (Rattus norvegicus) (UniProt O89049); assay: Activity of partially purified rat Thioredoxin reductase assessed as NADPH oxidation after 10 mins by spectrophotometry relative to ebselen
T1 sequence (whole entry): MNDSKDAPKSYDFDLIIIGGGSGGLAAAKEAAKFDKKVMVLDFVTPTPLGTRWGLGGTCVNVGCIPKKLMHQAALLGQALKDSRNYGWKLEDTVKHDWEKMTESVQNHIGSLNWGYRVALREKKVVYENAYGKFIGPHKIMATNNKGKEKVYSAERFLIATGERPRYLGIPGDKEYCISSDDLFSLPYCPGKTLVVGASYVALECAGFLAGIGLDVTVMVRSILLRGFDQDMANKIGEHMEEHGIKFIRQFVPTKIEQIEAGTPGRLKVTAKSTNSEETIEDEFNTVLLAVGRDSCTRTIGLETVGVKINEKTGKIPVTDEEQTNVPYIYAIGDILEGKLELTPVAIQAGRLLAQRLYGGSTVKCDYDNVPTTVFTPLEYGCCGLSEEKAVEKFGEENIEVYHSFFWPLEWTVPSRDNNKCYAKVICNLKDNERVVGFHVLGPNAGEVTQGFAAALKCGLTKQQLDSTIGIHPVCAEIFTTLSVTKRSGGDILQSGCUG
Procedure, shortened: (§2)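 Enzyme: partially purified TrxR from rat liver. NADPH consumption read at 340 nm over 10 min, with or without the organoselenium compound. Activity is given as nmol NADPH/min/mg. Efficiency is expressed relative to ebselen. In the reference reaction, NADPH oxidation was checked for sensitivity to […] AuCl₃. Details are in the cited reference.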

[3] = Antioxidant activity assessed as glutathione peroxidase-like activity assessed as time required to reduce the thiol concentration by 50% after addition of H2O2 by UV spectrophotometry; format: physicochemical; procedure, shortened: as §1
[4] = molecular target: T1, Thioredoxin reductase 1, cytoplasmic (Rattus norvegicus); assay: Activity of partially purified rat Thioredoxin reductase assessed as NADPH oxidation after 10 mins by spectrophotometry; procedure, shortened: as §2
[5] = Antioxidant activity assessed as glutathione peroxidase-like activity by UV spectrophotometry relative to (PhSe)2; format: physicochemical; procedure, shortened: as §1
[6] = molecular target: T1, Thioredoxin reductase 1, cytoplasmic (Rattus norvegicus); assay: Activity of partially purified rat Thioredoxin reductase assessed as 5 umol/L AuCl3-mediated inhibition of NADPH oxidation by spectrophotometry
Procedure, shortened: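 Partially purified rat liver TrxR was used. NADPH consumption was followed at 340 nm for 10 min in the absence or presence of an organoselenium catalyst. AuCl3 was added to the reaction containing the reference selenium catalyst. Activity was expressed as nmol NADPH/min/mg.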

SMILES	Ratio [1]	inhibition (Brain)	Ratio [2]	Time [3] [min]	Activity [4] [nmol/min/mg]	Ratio [5]	inhibition [6] [%]
CC(Cc1ccccc1)NC(=O)CC[Se][Se]CCC(=O)NC(C)Cc1ccccc1 (centres undefined)	2.03	Active	4	76	13.7	–	–
CC(Cc1ccccc1)NC(=O)C[Se][Se]CC(=O)NC(C)Cc1ccccc1 (centres undefined)	–	Active	–	299.63	0	–	–
O=C(NCCc1ccccc1)c1ccccc1[Se][Se]c1ccccc1C(=O)NCCc1ccccc1	5.2	Active	–	29.73	0	1.85	–
O=c1c2ccccc2[se]n1-c1ccccc1 [EBSELEN]	–	–	–	154.26	3.4	–	> 95
c1ccc([Se][Se]c2ccccc2)cc1	2.8	–	–	55.04	–	–	–
O=C(C[Se][Se]CC(=O)NCCc1ccccc1)NCCc1ccccc1	3.43	Active	5.6	44.9	19.1	1.23	–
CC(Cc1ccccc1)NC(=O)c1ccccc1[Se][Se]c1ccccc1C(=O)NC(C)Cc1ccccc1 (centres undefined)	9.14	Active	–	16.87	0	3.26	–
O=C(CC[Se][Se]CCC(=O)NCCc1ccccc1)NCCc1ccccc1	1.89	Active	4.7	81.43	16.1	–	–

Source: ChEMBL document CHEMBL3352349, “Synthesis and biological evaluation of new nitrogen-containing diselenides” (Eur J Med Chem, 2014)
